Test [1] can be described thus: Growth inhibition of human HOP92 cells after 48 hrs by SRB assay. It is filed as functional. The conditions noted are these: HOP-92, 48 h. The procedure, abridged: (§1)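 NCI five-dose assay against the ~60-cell-line panel (nine cancer types). Tenfold dilutions from 10−4 to 10−8 M were used with continuous 48-h exposure and SRB absorbance readout. Percent growth was computed from time-zero, control and treated absorbances. GI50 is the concentration giving 50% lower net protein increase than controls. Values not reached are reported as beyond the tested range.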
Background: The SRB assay estimates cell density from bound dye.

A short description of test [2]: Growth inhibition of human RXF393 cells after 48 hrs by SRB assay. The test is classed as functional. The settings on record: RXF 393, 48 h; for TGI: read-out: pTGI (converted). The method in brief: as §1
Test [3] in a line: Growth inhibition of human SNB cells after 48 hrs by SRB assay. It is filed as functional. The procedure, abridged:
as §1

Test [4] is described as follows: Growth inhibition of human […] cells at 10 uM after 48 hrs by SRB assay. The test is classed as functional. The conditions noted are these: read-out: GI. The method in brief:
(§2)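 NCI one-dose screen across roughly 60 human tumour cell lines. Cells were preincubated 24–48 h, then treated with a single 10−5 M concentration for 48 h. Growth was read with the SRB protein-binding dye and reported as percent growth versus untreated controls. Negative values indicate cell kill.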

Test [5] can be described thus: Growth inhibition of human UO31 cells at 10 uM after 48 hrs by SRB assay; values are per cent of control. The settings on record: UO-31, 48 h.
In a further test the test system is CCRF-CEM. The experiment in a line: Growth inhibition of human CCRF-CEM cells at 10 uM after 48 hrs by SRB assay. The test is classed as functional. The conditions noted are these: read-out: GI. The procedure, abridged: as §2
A further test deals with SF-295. Kind of test: Growth inhibition of human SF295 cells after 48 hrs by SRB assay. It is filed as functional. The settings on record: SF-295, 48 h. The method in brief:
as §1

In the next test the test system is NCI-H460. The experiment in a line: Anticancer activity against human NCI-H460 cells assessed as cell growth at 100 uM after 48 hrs by SRB assay. It is filed as functional. The settings on record: NCI-H460, 48 h, read-out: Activity. The method in brief: (§3)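 NCI one-dose primary screen on a three-line panel (breast MCF7, lung NCI-H460, CNS SF-268). Cells were inoculated and preincubated 24–48 h, then exposed to a single concentration of 10−4 M for 48 h. The endpoint was sulforhodamine B protein staining, and results are expressed as percent growth relative to untreated control cells. Negative values denote cytotoxicity.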

Test [6] can be described thus: Growth inhibition of human OVCAR5 cells after 48 hrs by SRB assay. It is filed as functional. The settings on record: OVCAR-5, 48 h. The method in brief: as §1
The next test deals with MCF7. Kind of test: Anticancer activity against human MCF7 cells assessed as cell growth at 100 uM after 48 hrs by SRB assay. It is filed as functional. The conditions noted are these: MCF7, 48 h, read-out: Activity. The procedure, abridged:
as §3

The next test concerns 786-0. Kind of test: Growth inhibition of human 786-0 cells after 48 hrs by SRB assay. It is filed as functional. The conditions noted are these: 786-0, 48 h. The procedure, abridged:
as §1

The next test concerns TK-10. Kind of test: Growth inhibition of human TK10 cells after 48 hrs by SRB assay. The test is classed as functional. The settings on record: TK-10, 48 h. The method in brief: (§4)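 NCI ~60-cell-line five-dose screen. Cells were preincubated 24-48 h, then given compound at 10-fold dilutions from 10^-4 to 10^-8 M with 48 h continuous exposure. SRB protein stain was read by absorbance at time zero, in untreated control and with drug. GI50 was derived from [(Ti-Tz)/(C-Tz)]x100=50, TGI from Ti=Tz, and LC50 from [(Ti-Tz)/Tz]x100=-50.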

The test system of the next test is NCI/ADR-RES. The experiment in a line: Growth inhibition of human NCI/ADR-RES cells after 48 hrs by SRB assay. It is filed as functional. The procedure, abridged: as §1
In another test the test system is SF-268. Kind of test: Anticancer activity against human SF268 cells assessed as cell growth at 100 uM after 48 hrs by SRB assay. The conditions noted are these: SF-268, 48 h, read-out: Activity. It is filed as functional. The method in brief: as §3
The test system of the next test is HCT-116. Kind of test: Growth inhibition of human HCT116 cells after 48 hrs by SRB assay. It is filed as functional. The conditions noted are these: HCT-116, 48 h. The procedure, abridged:
as §1

The subject of a further test is OVCAR-8. The experiment in a line: Growth inhibition of human OVCAR8 cells after 48 hrs by SRB assay. It is filed as functional. The settings on record: OVCAR-8, 48 h. The procedure, abridged:
as §1

For a further test, the system named is NCI-H522. The experiment in a line: Growth inhibition of human NCI-H522 cells after 48 hrs by SRB assay. The test is classed as functional. The conditions noted are these: NCI-H522, 48 h. The procedure, abridged:
as §1

The next test deals with U-251. The experiment in a line: Growth inhibition of human U251 cells after 48 hrs by SRB assay. It is filed as functional. The settings on record: U-251, 48 h. The procedure, abridged: as §4
Another test relates to UACC-62. Kind of test: Growth inhibition of human UACC62 cells after 48 hrs by SRB assay. The test is classed as functional. The conditions noted are these: UACC-62, 48 h. The method in brief: as §4
The next test concerns A549. Kind of test: Growth inhibition of human A549/ATCC cells after 48 hrs by SRB assay. It is filed as functional. The conditions noted are these: A549, 48 h. The procedure, abridged:
as §1

Test [7] is described as follows: Growth inhibition of human HCC2998 cells after 48 hrs by SRB assay. The test is classed as functional. The conditions noted are these: HCC 2998, 48 h. The method in brief: as §1
The subject of a further test is ACHN. Kind of test: Growth inhibition of human ACHN cells after 48 hrs by SRB assay. The test is classed as functional. The procedure, abridged: as §1
Test [8] can be described thus: Growth inhibition of human […] cells after 48 hrs by SRB assay. It is filed as functional. The procedure, abridged:
as §1

Consider 3 compounds from ChEMBL document CHEMBL3124905, “Isothiocoumarin-3-carboxylic acid derivatives: synthesis, anticancer and antitrypanosomal activity evaluation” (Eur J Med Chem, 2014).

With `COc1ccc2cc(C(=O)OC(C)C)sc(=O)c2c1OC`, the figures for the GI50 in [1], in test [2] and in test [3] were 28.8 µM, 20 µM and 23.4 µM, respectively. The TGI in test [1] (read-out: pTGI (converted)) was 85.1 µM; in test [2], 45.7 µM; in test [3] (read-out: pTGI (converted)) it was 53.7 µM.
Regarding `O=C(Nc1ccc(O)cc1)c1cc2ccccc2c(=O)s1`, the figures for the inhibition of growth at 10 µM (in test [4]; with CCRF-CEM) were -11% and -28%, respectively. In addition, the growth percent at 10 µM in test [5] is -62.1%.
As to `COc1ccc2cc(C(=O)Nc3ccc(F)cc3)sc(=O)c2c1OC`, the GI50 – broadly, the concentration at which growth is held to half of that of the control – with SF-295 was 18.2 µM; in [6], 18.6 µM; in the test on 786-0, 11.5 µM; with TK-10 it was 15.1 µM; in the test with NCI/ADR-RES, 12.6 µM; in the test with HCT-116, 14.1 µM. Also, the GI50 in the test on OVCAR-8 is 12.3 µM; in [2], 10.7 µM; with NCI-H522, 18.2 µM; in the test on U-251, 5.5 µM; in the test on UACC-62, 19.5 µM; with A549 it was 18.6 µM. In addition, the values for the GI50 (in test [7]; with ACHN; in [8]) were 14.1 µM, 7.08 µM and 6.76 µM, respectively. Further, the TGI with SF-295 (read-out: pTGI (converted)) was 51.3 µM; in test [6] (read-out: pTGI (converted)), 61.7 µM; in the test with 786-0 (read-out: pTGI (converted)) it was 41.7 µM; with TK-10 (read-out: pTGI (converted)), 33.1 µM; in the test with NCI/ADR-RES (read-out: pTGI (converted)), more than 100 µM; in the test with HCT-116 (read-out: pTGI (converted)) it was 40.7 µM. The TGI in the test on OVCAR-8 (read-out: pTGI (converted)) is 67.6 µM; in test [2], 33.9 µM; in the test with NCI-H522 (read-out: pTGI (converted)), 70.8 µM; in the test on U-251 (read-out: pTGI (converted)) it was 20.4 µM; in the test on UACC-62 (read-out: pTGI (converted)) it was 52.5 µM; with A549 (read-out: pTGI) it was more than 100 µM. The TGI is 49 µM in test [7] (read-out: pTGI (converted)), 26.9 µM with ACHN (read-out: pTGI (converted)) and 22.9 µM in test [8] (read-out: pTGI (converted)). In addition, the figures for the growth at 100 µM in the test on NCI-H460, with MCF7 and in the test with SF-268 were 11%, 55% and 60%, respectively.
